Activity calls are given as the source filed them.
Columns and labels:
[1] = Displacement of [3H]Ro151788 from GABA(A)/BzR in bovine cerebral cortex membrane; type: cell membranes, Bos taurus
Summary of the method: (§1)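 Bovine cerebral cortex membranes in 50 mM Tris-citrate pH 7.4; [3H]flumazenil displacement. Compounds first tested at a fixed 10 µM; Ki determined only when inhibition exceeded 80%, using at least six concentrations. Five experiments run in triplicate; IC50 obtained by iterative curve fitting and converted to Ki with the Cheng–Prusoff equation.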

Mus musculus [2] = test: Antihyperalgesic activity Swiss albino mouse […] assessed as licking latency time at 30 mg/kg, po after 30 mins by hot plate test (reference value: 16.9 +/- 0.8 secs); type: functional
Summary of the method: (§2)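 Hot plate at 52.5 ± 0.1 °C in non-diabetic male Swiss mice. Latency to licking of fore or hind paws was timed before dosing and every 15 min up to 60 min after oral dosing. Mice with pretest latencies below 12 s or above 18 s were excluded. Cut-off was 45 s.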

Rattus norvegicus [3] = test: Toxicity in Sprague-Dawley rat mononeuropathy pain model assessed as effect on contralateral paw pressure at 30 mg/kg, po after 15 mins by paw pressure test; type: organism-based; design: dose 30 mg/kg, route oral; details: in vivo, 0.25 h
Summary of the method: (§3)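 Same sciatic-ligation rat model, 14 days after surgery. Threshold measured on the non-operated contralateral hind paw by analgesimeter at 32 g/s; first-struggle endpoint; 250 g cut-off; pretest rats outside 40–75 g rejected. Compound given po in 10 ml/kg; readings at 15, 30 and 45 min.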

Bos taurus = organism: Bos taurus; test: Displacement of [3H]Ro151788 from GABA(A)/BzR in bovine cerebral cortex membrane at 10 uM; type: cell membranes; summary of the method: as §1
Mus musculus [4] = test: Antihyperalgesic activity Swiss albino mouse […] assessed as licking latency time at 30 mg/kg, po after 45 mins by hot plate test (reference value: 16.9 +/- 0.8 secs); type: functional; summary of the method: as §2
Rattus norvegicus [5] = test: Toxicity in Sprague-Dawley rat mononeuropathy pain model assessed as effect on contralateral paw pressure at 10 mg/kg, po after 15 mins by paw pressure test; type: organism-based; design: dose 10 mg/kg, route oral; details: in vivo, 0.25 h; summary of the method: as §3
Rattus norvegicus [6] = test: Toxicity in Sprague-Dawley rat mononeuropathy pain model assessed as effect on contralateral paw pressure at 30 mg/kg, po after 45 mins by paw pressure test; type: organism-based; design: dose 30 mg/kg, route oral; details: in vivo, 0.75 h; summary of the method: as §3
Mus musculus [7] = test: Antihyperalgesic activity against streptozotocin-induced hyperalgesia in Swiss albino mouse […] assessed as licking latency time at 30 mg/kg, po after 15 mins by hot plate test (reference value: 9.3 +/- 0.7 secs); type: functional
Mus musculus [8] = test: Antihyperalgesic activity Swiss albino mouse […] assessed as licking latency time at 30 mg/kg, po after 60 mins by hot plate test (reference value: 16.9 +/- 0.8 secs); type: functional; summary of the method: as §2
Rattus norvegicus [9] = test: Antinociceptive activity in Sprague-Dawley rat mononeuropathy pain model assessed as increase in injured paw pressure at 30 mg/kg, po after 15 mins by paw pressure test relative to non-treated control; type: functional
Summary of the method: (§4)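 Chronic constriction injury: loose ligatures placed on the common sciatic nerve under chloral hydrate; contralateral sham dissection. Tested 14 days after surgery. Paw pressure applied at 32 g/s; threshold taken as the force causing the first struggle; cut-off 250 g; pretest outliers (<40 g or >75 g) excluded. Oral dosing in 10 ml/kg; read at 15, 30 and 45 min; compared with a CMC-treated group.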

Mus musculus [10] = test: Antihyperalgesic activity Swiss albino mouse […] assessed as licking latency time at 30 mg/kg, po after 15 mins by hot plate test (reference value: 16.9 +/- 0.8 secs); type: functional; summary of the method: as §2
Mus musculus [11] = test: Antihyperalgesic activity against streptozotocin-induced hyperalgesia in Swiss albino mouse […] assessed as licking latency time at 30 mg/kg, po after 30 mins by hot plate test (reference value: 9.3 +/- 0.7 secs); type: functional
Rattus norvegicus [12] = test: Toxicity in Sprague-Dawley rat mononeuropathy pain model assessed as effect on contralateral paw pressure at 10 mg/kg, po after 45 mins by paw pressure test; type: organism-based; design: dose 10 mg/kg, route oral; details: in vivo, 0.75 h; summary of the method: as §3
Rattus norvegicus [13] = test: Antinociceptive activity in Sprague-Dawley rat mononeuropathy pain model assessed as increase in injured paw pressure at 10 mg/kg, po after 15 mins by paw pressure test relative to non-treated control; type: functional; summary of the method: as §4
Rattus norvegicus [14] = test: Antinociceptive activity in Sprague-Dawley rat mononeuropathy pain model assessed as increase in injured paw pressure at 30 mg/kg, po after 45 mins by paw pressure test relative to non-treated control; type: functional; summary of the method: as §4
Rattus norvegicus [15] = test: Toxicity in Sprague-Dawley rat mononeuropathy pain model assessed as effect on contralateral paw pressure at 10 mg/kg, po after 30 mins by paw pressure test; type: organism-based; design: dose 10 mg/kg, route oral; details: in vivo, 0.5 h; summary of the method: as §3
Mus musculus [16] = test: Antihyperalgesic activity against streptozotocin-induced hyperalgesia in Swiss albino mouse […] assessed as licking latency time at 30 mg/kg, po after 60 mins by hot plate test (reference value: 9.3 +/- 0.7 secs); type: functional
Rattus norvegicus [17] = test: Toxicity in Sprague-Dawley rat mononeuropathy pain model assessed as effect on contralateral paw pressure at 30 mg/kg, po after 30 mins by paw pressure test; type: organism-based; design: dose 30 mg/kg, route oral; details: in vivo, 0.5 h; summary of the method: as §3
Mus musculus [18] = test: Antihyperalgesic activity against streptozotocin-induced hyperalgesia in Swiss albino mouse […] assessed as licking latency time at 30 mg/kg, po after 45 mins by hot plate test (reference value: 9.3 +/- 0.7 secs); type: functional
Mus musculus [19] = test: Anxiolytic-like activity in Swiss albino mouse at 30 mg/kg, po after 30 mins by light/dark box test; type: functional, organism-based; design: dose 30 mg/kg
Summary of the method: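 Male Swiss mice tested in a two-compartment light/dark box. Transfers between compartments and time spent in the lit side recorded. Compound given po 30 min before testing, in 10 ml/kg; flumazenil given i.p. for antagonism; 8 mice per group.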

Rattus norvegicus [20] = test: Antinociceptive activity in Sprague-Dawley rat mononeuropathy pain model assessed as increase in injured paw pressure at 30 mg/kg, po after 30 mins by paw pressure test relative to non-treated control; type: functional; summary of the method: as §4
Mus musculus [21] = test: Anticonvulsant activity in Swiss albino mouse […] assessed as protection against intraperitoneally administered pentylenetetrazol-induced seizures at 30 mg/kg, po after 30 mins; type: functional
Summary of the method: (§5)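 Male Swiss albino mice. Compounds given po and PTZ 90 mg/kg injected 30 min later; PTZ was dissolved in 0.9% NaCl saline. Clonic generalized convulsions were recorded over 30 min. Each value is the mean of 10 mice. The methods give the PTZ route as s.c. and the table footnote gives it as ip.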

Rattus norvegicus [22] = test: Antinociceptive activity in Sprague-Dawley rat mononeuropathy pain model assessed as increase in injured paw pressure at 10 mg/kg, po after 45 mins by paw pressure test relative to non-treated control; type: functional; summary of the method: as §4
Mus musculus [23] = test: Analgesic activity in Swiss albino mouse abdominal constriction model assessed as decrease in number of acetic acid-induced writhing at 30 to 60 mg/kg, po after 30 mins; type: functional, organism-based; details: Abdomen
Summary of the method: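 Male Swiss albino mice (23–30 g). Compounds given po in 1% CMC vehicle 30 min before the test. Acetic acid 0.6% injected i.p. at 10 ml/kg. Stretching movements were counted for 10 min, starting 5 min after the acetic acid injection. 8–15 mice per group.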

Rattus norvegicus [24] = test: Antinociceptive activity in Sprague-Dawley rat mononeuropathy pain model assessed as increase in injured paw pressure at 10 mg/kg, po after 30 mins by paw pressure test relative to non-treated control; type: functional; summary of the method: as §4
Mus musculus [25] = test: Antihyperalgesic activity Swiss albino mouse […] assessed as licking latency time at 30 mg/kg, po after 60 mins by hot plate test (reference value: 16.6 +/- 0.8 secs); type: functional; summary of the method: as §2
Mus musculus [26] = test: Antihyperalgesic activity against streptozotocin-induced hyperalgesia in Swiss albino mouse […] assessed as licking latency time at 30 mg/kg, po after 15 mins by hot plate test (reference value: 8.8 +/- 0.7 secs); type: functional
Mus musculus [27] = test: Antihyperalgesic activity against streptozotocin-induced hyperalgesia in Swiss albino mouse […] assessed as licking latency time at 30 mg/kg, po after 30 mins by hot plate test (reference value: 8.8 +/- 0.7 secs); type: functional
Mus musculus [28] = test: Antihyperalgesic activity Swiss albino mouse […] assessed as licking latency time at 30 mg/kg, po after 30 mins by hot plate test (reference value: 16.6 +/- 0.8 secs); type: functional; summary of the method: as §2
Mus musculus [29] = test: Antihyperalgesic activity Swiss albino mouse […] assessed as licking latency time at 30 mg/kg, po after 45 mins by hot plate test (reference value: 16.6 +/- 0.8 secs); type: functional; summary of the method: as §2
Mus musculus [30] = test: Antihyperalgesic activity Swiss albino mouse […] assessed as licking latency time at 30 mg/kg, po after 15 mins by hot plate test (reference value: 16.6 +/- 0.8 secs); type: functional; summary of the method: as §2
Mus musculus [31] = test: Antihyperalgesic activity against streptozotocin-induced hyperalgesia in Swiss albino mouse […] assessed as licking latency time at 30 mg/kg, po after 45 mins by hot plate test (reference value: 8.8 +/- 0.7 secs); type: functional
Mus musculus [32] = test: Antihyperalgesic activity against streptozotocin-induced hyperalgesia in Swiss albino mouse […] assessed as licking latency time at 30 mg/kg, po after 60 mins by hot plate test (reference value: 8.8 +/- 0.7 secs); type: functional
Mus musculus [33] = test: Anticonvulsant activity in Swiss albino mouse […] assessed as protection against intraperitoneally administered pentylenetetrazol-induced seizures at 10 mg/kg, po after 30 mins; type: functional; summary of the method: as §5

In the case of `[O-][n+]1nc2c(I)cnn2c2cc(Cl)ccc21`, the Ki [1] is reported as 22.8 nM.

Work on `CC(COc1ccc2c(c1)n1ncc(I)c1n[n+]2[O-])c1ccccc1` (racemic) yielded a Time (Mus musculus [2]) of 16.8 s, an Activity (Rattus norvegicus [3]) of 58.8 g and an inhibition (Bos taurus) greater than 80%. For the same compound, the Time (Mus musculus [4]) was 17.7 s, the Activity (Rattus norvegicus [5]) was 59.8 g and the Activity (Rattus norvegicus [6]) was 59.2 g. The Time (Mus musculus [7]) was 16.4 s, the Time (Mus musculus [8]) was 18.2 s and the Activity (Rattus norvegicus [9]) was 43.4 g. It also gave a Time (Mus musculus [10]) of 17.2 s, a Time (Mus musculus [11]) of 17.5 s and an Activity (Rattus norvegicus [12]) of 57.9 g. It also gave an Activity (Rattus norvegicus [13]) of 42.5 g, an Activity (Rattus norvegicus [14]) of 39 g and an Activity (Rattus norvegicus [15]) of 63.5 g. For the same compound, the Time (Mus musculus [16]) was 18.1 s, the Activity (Rattus norvegicus [17]) was 61.7 g and the Time (Mus musculus [18]) was 17.8 s. The Activity (Mus musculus [19]) was “Active”, the Activity (Rattus norvegicus [20]) was 40.8 g and the Activity (Mus musculus [21]) was 0%. The Activity (Rattus norvegicus [22]) was 37.2 g, the Activity (Mus musculus [23]) was “inactive” and the Activity (Rattus norvegicus [24]) was 43.5 g.

`Cc1cnn2c1nnc1ccc(OCc3ccccc3)cc12` gave a Ki [1] of 1.6 nM and an inhibition (Bos taurus) greater than 80%.

In the case of `Cc1cnn2c1n[n+]([O-])c1ccc(Cl)cc12`, the Ki [1] is reported as 400 nM and the inhibition (Bos taurus) is reported as greater than 80%.

`COc1ccccc1COc1ccc2c(c1)n1ncc(C)c1n[n+]2[O-]` gave a Ki [1] of 3.02 nM and an inhibition (Bos taurus) greater than 80%.

`CN(Cc1ccccc1)c1ccc2c(c1)n1ncc(I)c1n[n+]2[O-]` showed a Ki [1] of 1.02 nM, an Activity (Rattus norvegicus [3]) of 61.7 g and a Time (Mus musculus [25]) of 17.9 s. It also gave an inhibition (Bos taurus) greater than 80%, an Activity (Rattus norvegicus [6]) of 60.8 g and a Time (Mus musculus [26]) of 10.1 s. For the same compound, the Time (Mus musculus [27]) was 11.8 s, the Activity (Rattus norvegicus [9]) was 29.2 g and the Time (Mus musculus [28]) was 16.8 s. The Time (Mus musculus [29]) was 18.3 s, the Time (Mus musculus [30]) was 17.3 s and the Activity (Rattus norvegicus [14]) was 28.5 g. For the same compound, the Time (Mus musculus [31]) was 10.4 s, the Activity (Rattus norvegicus [17]) was 62.8 g and the Activity (Mus musculus [19]) was “Active”. The Activity (Rattus norvegicus [20]) was 26.5 g, the Activity (Mus musculus [23]) was “inactive” and the Time (Mus musculus [32]) was 11.1 s. For the same compound, the Activity (Mus musculus [33]) was 10%.

`Ic1cnn2c1nnc1ccc(NCc3ccccc3)cc12` showed a Ki [1] of 0.71 nM and an inhibition (Bos taurus) greater than 80%.

In the case of `COc1ccccc1CNc1ccc2c(c1)n1ncc(I)c1n[n+]2[O-]`, the Ki [1] is reported as 0.138 nM and the inhibition (Bos taurus) is reported as greater than 80%.
